Results from ChEMBL document CHEMBL3414433, “Discovery and profiling of a selective and efficacious Syk inhibitor” (J Med Chem, 2015).

How the values were obtained:
[1] = target: T1, Tyrosine-protein kinase SYK (Homo sapiens, UniProt P43405); assay: Inhibition of Syk in anti-CD32 stimulated CD14+ human monocytes assessed as phospho-SLP76 level preincubated for 30 mins followed by anti-CD32 stimulation measured after 5 mins by flow cytometric analysis
[2] = target: T1, Tyrosine-protein kinase SYK
[3] = target: Voltage-gated inwardly rectifying potassium channel KCNH2 (Homo sapiens, UniProt Q12809); assay: Inhibition of human ERG expressed in CHO cells by automated Qpatch clamp assay; format: cell-based
[4] = Cytotoxicity against C57BL/6 mouse bone marrow cells assessed as growth inhibition preincubated for 4 days followed by [3H]-thymidine addition measured after 5 hrs by betaplate counting analysis; format: cell-based, Bone marrow cell
[5] = target: T1, Tyrosine-protein kinase SYK; assay: Inhibition of Syk in anti-igM stimulated human Ramos B cells assessed as phospho-BLNK level preincubated for 30 mins followed by anti-IgM stimulation measured after 15 mins by flow cytometric analysis; format: cell-based
Rattus norvegicus [6] = assay: Dose normalized AUC in Sprague-Dawley rat at 1 mg/kg, iv administered as cassette dosing; format: ADME, organism-based; parameters: dose 1 mg/kg, route intravenous; conditions: in vivo
Summary of the method: (§1)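 Rat PK: i.v. 1 mg/kg in NMP/PEG200 (3:7); p.o. 3 mg/kg in CMC/water/Tween (0.5:99:0.5). Exposure values dose normalized.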

[7] = Mean residence time in Sprague-Dawley rat at 1 mg/kg, iv and 3 mg/kg, po administered as cassette dosing; format: ADME, organism-based; conditions: in vivo
Summary of the method: (§2)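 Rats were dosed i.v. at 1 mg/kg in NMP/PEG200 (3:7) and p.o. at 3 mg/kg in CMC/water/Tween (0.5:99:0.5). PK parameters were derived from blood concentration–time curves for both routes.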

[8] = Volume of distribution at steady state in Sprague-Dawley rat at 1 mg/kg, iv and 3 mg/kg, po administered as cassette dosing; format: ADME, organism-based; conditions: in vivo, read-out: Vdss; summary of the method: as §2
[9] = Clearance in Sprague-Dawley rat at 1 mg/kg, iv and 3 mg/kg, po administered as cassette dosing; format: ADME, organism-based; conditions: in vivo; summary of the method: as §1
Rattus norvegicus [10] = assay: Dose normalized AUC in Sprague-Dawley rat at 3 mg/kg, po administered as cassette dosing; format: ADME, organism-based; parameters: dose 3 mg/kg, route oral; conditions: in vivo; summary of the method: as §1
[11] = Oral bioavailability in Sprague-Dawley rat at 3 mg/kg administered as cassette dosing; format: ADME, organism-based; conditions: in vivo; summary of the method: as §2
Rattus norvegicus [12] = assay: Dose normalized Cmax in Sprague-Dawley rat at 1 mg/kg, iv and 3 mg/kg, po administered as cassette dosing; format: ADME, organism-based; conditions: in vivo; summary of the method: as §1
Hepatocyte [13] = assay: Metabolic stability in human hepatocytes assessed as compound remaining; format: ADME, cell-based
[14] = Metabolic stability in monkey hepatocytes assessed as compound remaining; format: ADME, cell-based, Macaca mulatta, Hepatocyte; conditions: rhesus monkey
Hepatocyte [15] = assay: Metabolic stability in rat hepatocytes assessed as compound remaining; format: ADME, cell-based
[16] = Metabolic stability in dog hepatocytes assessed as compound remaining; format: ADME, cell-based, Canis lupus familiaris, Hepatocyte
[17] = Metabolic stability in monkey liver assessed as formation of 2-(7-(3-((1R,2S)-2-aminocyclohexylamino)-6-carbamoyl-1,2,4-triazin-5-ylamino)-3-oxo-3H-indol-2-ylamino)-3-mercaptopropanoic acid at 10 to 20 uM after 8 to 18 hrs; format: ADME, tissue-based, Macaca mulatta; conditions: rhesus monkey
Summary of the method: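 Freshly excised monkey liver was cut into 230 μm slices from 8 mm cores. Four slices per vessel were preincubated 1 h at 37 °C in Williams medium E with 10% FBS, glucose, insulin, hydrocortisone, methionine, gentamycin and amphotericin B, under 75% O2/5% CO2/20% N2 with rotation. Compound was added at 10 or 20 μM (from 2 mM DMSO stock) for 8 or 18 h, then quenched with cold acetonitrile.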

hERG (KCNH2) [18] = target: T2, hERG (KCNH2) (Homo sapiens, UniProt Q12809); assay: Inhibition of human ERG at 10 uM by manual patch clamp assay relative to control
hERG (KCNH2) [19] = target: T2, hERG (KCNH2); assay: Inhibition of human ERG at 3 uM by manual patch clamp assay relative to control
[20] = Mus musculus, C57BL/6, Bone marrow cell

Chain of Voltage-gated inwardly rectifying potassium channel KCNH2 (Q12809 whole entry): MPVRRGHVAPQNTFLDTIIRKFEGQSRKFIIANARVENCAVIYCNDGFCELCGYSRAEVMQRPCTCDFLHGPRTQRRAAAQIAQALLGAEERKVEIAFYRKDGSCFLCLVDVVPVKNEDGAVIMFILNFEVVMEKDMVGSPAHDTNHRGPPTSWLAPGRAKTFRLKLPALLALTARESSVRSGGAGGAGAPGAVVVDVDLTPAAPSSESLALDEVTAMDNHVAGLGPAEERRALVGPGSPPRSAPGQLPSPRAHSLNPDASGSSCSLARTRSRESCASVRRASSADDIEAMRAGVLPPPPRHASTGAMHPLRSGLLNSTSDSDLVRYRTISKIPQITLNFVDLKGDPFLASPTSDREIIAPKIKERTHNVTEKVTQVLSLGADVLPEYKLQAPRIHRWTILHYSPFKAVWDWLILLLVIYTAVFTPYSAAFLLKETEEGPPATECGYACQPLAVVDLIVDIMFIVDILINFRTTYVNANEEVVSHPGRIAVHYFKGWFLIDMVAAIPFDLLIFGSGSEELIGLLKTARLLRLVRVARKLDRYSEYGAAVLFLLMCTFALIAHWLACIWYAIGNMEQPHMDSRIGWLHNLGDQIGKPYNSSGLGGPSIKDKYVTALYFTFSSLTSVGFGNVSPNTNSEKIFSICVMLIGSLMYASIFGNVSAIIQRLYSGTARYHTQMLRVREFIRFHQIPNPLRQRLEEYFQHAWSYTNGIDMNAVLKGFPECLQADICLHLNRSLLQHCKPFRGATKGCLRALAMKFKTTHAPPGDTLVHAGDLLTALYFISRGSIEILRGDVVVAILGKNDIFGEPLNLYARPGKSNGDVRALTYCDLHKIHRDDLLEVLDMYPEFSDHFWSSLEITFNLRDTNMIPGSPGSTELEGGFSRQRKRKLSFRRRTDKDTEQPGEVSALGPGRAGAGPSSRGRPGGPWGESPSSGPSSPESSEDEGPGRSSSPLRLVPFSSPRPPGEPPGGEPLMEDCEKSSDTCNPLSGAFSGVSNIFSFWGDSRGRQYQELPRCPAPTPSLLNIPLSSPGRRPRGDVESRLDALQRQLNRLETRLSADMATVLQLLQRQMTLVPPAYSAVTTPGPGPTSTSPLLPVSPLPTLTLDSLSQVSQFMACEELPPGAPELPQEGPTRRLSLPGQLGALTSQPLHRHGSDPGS
T2 sequence (Q12809 whole entry): as above

Structure (SMILES)	IC50 [1] [nM]	IC50 [2] [nM]	IC50 [5] [nM]	IC50 [3] [µM]	IC50 [4, 20] [µM]	other results
c1cn2cc(-c3ccc4cn[nH]c4c3)nc(Nc3ccc(N4CCOCC4)cc3)c2n1 [ENTOSPLETINIB]	–	–	–	–	–	IC50 ([4]; bone marrow cell): 0.582 µM
NC(=O)c1nnc(N[C@@H]2CCCC[C@@H]2N)nc1Nc1cccc2[nH]ccc12	177	–	14	3.7	5.27	AUC/dose (Rattus norvegicus [6]): 522 nM·h; MRT [7]: 2.1 h; Vd [8]: 10.3 L/kg; clearance [9]: 83 mL/min/kg; AUC/dose (Rattus norvegicus [10]): 19 nM·h; bioavailability [11]: 4%; Cmax/dose (Rattus norvegicus [12]): 4 nM
NC(=O)c1cnc(N[C@@H]2CCCC[C@@H]2N)nc1Nc1cccc(-n2nccn2)c1	–	–	–	–	5.85	–
NC(=O)c1cnc(N[C@@H]2CCCC[C@@H]2NC(=O)OCc2ccccc2)nc1Nc1cccc2cc[nH]c12	–	–	–	–	–	Stability (Hepatocyte [13]): 2.1%; Stability [14]: 13%; Stability (Hepatocyte [15]): 2.6%; Stability [16]: 8.4%
N[C@H]1COCC[C@H]1Nc1cc2cc[nH]c(=O)c2c(Nc2cccc3cc[nH]c23)n1	–	–	–	–	3.52	–
NC(=O)c1nnc(N[C@@H]2CCCC[C@@H]2N)nc1Nc1cccc(-n2nccn2)c1	–	–	–	3.7	0.811	–
N[C@H]1CCCC[C@H]1Nc1cc2nc[nH]c(=O)c2c(Nc2cccc(-n3nccn3)c2)n1	–	–	–	–	0.249	–
NC(=O)c1nnc(N[C@@H]2CCCC[C@@H]2N)nc1Nc1cccc2c1N=C(NC(CS)C(=O)O)C2=O (stereo partly drawn)	–	–	–	–	–	Drug metabolism [17]: 0.9 µg
NC(=O)c1ccc(N[C@@H]2CCCC[C@@H]2N)nc1Nc1cccc(-n2nccn2)c1	–	19	445	–	2.6	–

Now from value to compound, other results behind:

IC50 [1] [nM]	IC50 [2] [nM]	IC50 [5] [nM]	Structure (SMILES)	IC50 [3] [µM]	IC50 [4, 20] [µM]	other results
1790	1	69	NC(=O)c1ncc(N[C@@H]2CCCC[C@@H]2N)nc1Nc1cccc(-n2nccn2)c1	10	2.11	–
–	165	438	NC(=O)c1ccc(N[C@@H]2CCCC[C@@H]2N)nc1Nc1cccc2cc[nH]c12	> 30	> 10	–
782	94	170	NC(=O)c1cnc(N[C@@H]2CCCC[C@@H]2N)nc1Nc1cccc2cc[nH]c12	> 30	> 10	–
302	5	30	NC(=O)c1ncc(N[C@@H]2CCCC[C@@H]2N)nc1Nc1cccc2cc[nH]c12	8.1	5.27	inhibition at 10 µM (hERG (KCNH2) [18]): 50%; AUC/dose (Rattus norvegicus [6]): 1610 nM·h; MRT [7]: 7.2 h; Vd [8]: 12.3 L/kg; clearance [9]: 28 mL/min/kg; AUC/dose (Rattus norvegicus [10]): 1523 nM·h; inhibition at 3 µM (hERG (KCNH2) [19]): 13%; bioavailability [11]: 95%; Cmax/dose (Rattus norvegicus [12]): 108 nM
